In the library only some 3.2% were active in any assay of this set; here they are far more common.
PRMT1 FP inh = PRMT1 (human) inhibition, primary screen; 370,000 compounds, 1.3% hits; inhibition, % at 2.79 µM; recombinant PRMT1, activity-based probe fluorescence polarization;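 active = inhibition above about 21% made by adding two undisclosed values, limit read from the data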
Target sequence (Q99873 whole entry, looked up): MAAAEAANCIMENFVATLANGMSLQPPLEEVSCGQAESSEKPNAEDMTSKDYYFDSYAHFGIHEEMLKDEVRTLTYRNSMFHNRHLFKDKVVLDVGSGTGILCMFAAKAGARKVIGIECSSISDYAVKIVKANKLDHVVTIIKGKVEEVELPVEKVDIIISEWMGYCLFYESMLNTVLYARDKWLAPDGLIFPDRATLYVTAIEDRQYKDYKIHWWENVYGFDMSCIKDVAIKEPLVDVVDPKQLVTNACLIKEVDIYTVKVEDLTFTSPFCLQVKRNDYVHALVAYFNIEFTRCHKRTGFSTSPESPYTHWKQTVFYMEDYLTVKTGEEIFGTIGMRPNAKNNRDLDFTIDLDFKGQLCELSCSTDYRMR
ABHD4 inh = inhibits mouse alpha/beta hydrolase domain 4; Q8VD66; purified mABHD4, FP-Rh probe fluorescence polarization; inhibition, % at 8.92 µM; 370,000 compounds, 0.54% hits;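 active = inhibition exceeding the mean over every tested compound plus 3 SD, cut at about 30% in these data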
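Doses – 8.92 µM, single dose · Material – wild-type mouse ABHD4 protein · Replication – single well per compound (singlicate) · Measure – percent inhibition of probe binding, normalized to plate controls · Schedule – 45 min compound pre-incubation plus 60 min probe step, 25 °C · Detection – fluorescence polarization with parallel and perpendicular emission, 525/598 nm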
rCAG binder = r(CAG) repeat RNA binding | TO-PRO-1 dye displacement fluorescence | inhibition, % at 3 µM | 370,000 compounds, 1.3% hits | AID 651821;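 active = inhibition above the plate cutoff, the mean of all test compounds on that plate plus 3 SD, cut at about 35% in these data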;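 also: higher means more dye released from RNA so lower well fluorescence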
LEDGF integ inh = blocks HIV-1 LEDGF/p75-dependent DNA integration; TR-FRET IN-LEDGF/p75 DNA integration, Eu/Cy5; AID 743269; inhibition, % at 3.7 µM; 370,000 compounds, 0.64% hits;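 active = inhibition above the screen-wide mean plus 3 SD, cut at about 13% in these data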;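 also: signal is the Cy5 over europium emission ratio at 671 and 618 nm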
HTRA1 inh = blocks human HTRA1 serine peptidase; Q92743; 340,000 compounds, 0.5% hits; inhibition, % at 5.96 µM; recombinant HTRA1, FP-rhodamine activity-based probe, fluorescence polarization; in the data active = inhibition above about 36%
DAGLB inhibitor = diacylglycerol lipase beta (human) inhibition; HEK293T DAGLB membrane lysate, EnzChek fluorogenic substrate; inhibition, % at 5.17 µM; 340,000 compounds, 0.059% hits; in the data active = inhibition above about 34%
rCAG bind conf = r(CAG) RNA repeat binding, confirmation; shares compounds with rCAG binder; TO-PRO-1 dye displacement fluorescence; inhibition, % at 3 µM; 4,300 compounds, 70% hits; AID 652065;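 active = inhibition above a per-plate cutoff, the mean inhibition of sample wells plus 3 SD, cut at about 35% in these data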;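 also: loss of TO-PRO-1 fluorescence as compound displaces dye from 1x1 AA loop RNA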
dCAG dye counter = counter-screen for rCAG RNA binders: DNA CAG dye complex inhibitors; shares compounds with rCAG binder; d(CAG) DNA oligo TO-PRO-1 dye displacement, fluorescence; inhibition, % at 3 µM; 4,300 compounds, 94% hits;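 active = inhibition above its plate's cutoff, the mean test-well inhibition plus 3 SD, cut at about 4.8% in these data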;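 also: hits displace the dye from DNA and so lower well fluorescence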
DNA CAG DR = disrupts DNA CAG TO-PRO-1 complex in dose response; AID 686960; IC50, µM; 250 compounds, 20% hits; shares compounds with rCAG binder; DNA CAG/GTC duplex TO-PRO-1 dye displacement fluorescence; in the data active = IC50 below about 10 µM
Each line names hits and unclear results; the compound was inactive in the other large screens (follow-up assays come after a bar, where shown).

O=C(CCC1CCCCC1)Nc1cccc(C(=O)Nc2ccc(C(=O)O)cc2)c1	rCAG binder 34.9 | rCAG bind conf inactive | dCAG dye counter 5.5
Cc1ccc(NC(=O)c2ccc(NCCN)c([N+](=O)[O-])c2)cc1Cl	rCAG binder 38.1 | rCAG bind conf inactive | dCAG dye counter inactive
O=C(CCC(=O)N/N=C/c1ccc(Br)s1)NCc1ccccc1	none
FC(F)Oc1ccc(NC(=S)NN2CCOCC2)cc1	none
CCOC(=O)c1c(-c2ccccc2)csc1NC(=O)/C(C#N)=C\c1ccc(O)c(OC)c1	rCAG binder 48.6 | rCAG bind conf 63.7 | dCAG dye counter 36.3
N#CC(C#N)=c1ccc2c(c1)N1C3=C(CCCC3)CC3CCCCC31N=2 (stereo unspecified)	none
Nc1ccccc1SC1CC(=O)N(c2ccc3c(c2)OCCO3)C1=O (stereo unspecified)	none
CCOC(=O)Cc1c(C)nc2c(-c3cccc(Br)c3)c[nH]n2c1=O	rCAG binder 72 | rCAG bind conf 47 | dCAG dye counter 15
COc1ccc(-n2ccnc(SCC(=O)NC3CCCC3)c2=O)cc1OC	none
CC(Oc1ccc(Cl)cc1)C(=O)Nc1ccc(S(=O)(=O)Nc2nccs2)cc1 (stereo unspecified)	rCAG binder 44 | rCAG bind conf 36 | dCAG dye counter 11
CCCCNC(=O)c1nc(C2CCN(S(=O)(=O)c3csc(C(=O)O)c3)CC2)oc1-c1ccccc1	rCAG binder 44 (no result: HTRA1 inh, DAGLB inhibitor) | rCAG bind conf 39 | dCAG dye counter 11 | DNA CAG DR inactive
COc1ccc(NS(=O)(=O)c2ccc(O)c(C(=O)OCC(=O)Nc3ccc4c(c3)OCCO4)c2)cc1	rCAG binder 38.2 | rCAG bind conf inactive | dCAG dye counter 10.9
COC(=O)c1c(-c2ccc(C)cc2)csc1NC(=O)c1c(-c2ccccc2)noc1C	none (no result: HTRA1 inh, DAGLB inhibitor)
N#Cc1c(NC(=S)NC(=O)c2ccccc2)sc2c1CCC2	none
CC(=O)c1c(N2CCOCC2)[nH]c(-c2ccccc2)nc1=S	none
COc1ccc([C@@H]2CC=C(C(=O)O)[C@H](c3ccc(Br)cc3)N2S(=O)(=O)c2ccc(C)cc2)cc1OC	rCAG binder 47 | rCAG bind conf 43 | dCAG dye counter 14
CC(Nc1nc(=S)nc(Nc2ccc(F)cc2)[nH]1)c1ccccc1 (stereo unspecified)	rCAG binder 67.5 | rCAG bind conf inactive | dCAG dye counter 11.7
COc1cc(N=Nc2cccc(S(N)(=O)=O)c2)c2ccccc2c1N	rCAG binder 52 | rCAG bind conf inactive | dCAG dye counter 12
CN1CCS/C1=C/C=C1\SC(=S)N(CC(=O)O)C1=O	none
O=C(Nc1ccccc1C(=O)Nc1nnc(C(F)(F)F)s1)c1ccccc1	rCAG binder 37.9 | rCAG bind conf 72.4 | dCAG dye counter 32.9
CCN(Cc1ccccc1)S(=O)(=O)c1ccc(C(=O)Nc2nnc(C3CC3)o2)cc1	rCAG binder 45 | rCAG bind conf 36 | dCAG dye counter 12
C=CCNC(=S)Nc1ccc2nsnc2c1	none
C=CCOc1ccc(C(=O)n2cc(C(=O)OC)c3ccccc32)cc1	none
S=C(/N=c1/sccn1Cc1ccccc1)NC1CC1	none
CCN(CC)CCn1c2ccccc2c2nc3ccccc3nc21	none
N#Cc1cccc(NC(=O)COC(=O)c2cc(S(=O)(=O)Nc3ccccc3Cl)ccc2O)c1	rCAG binder 52.0 | rCAG bind conf 45.1 | dCAG dye counter 15.4
O=C(CSc1nnc(CCCOc2ccc(Cl)cc2Cl)o1)Nc1ccc(C(=O)O)cc1	rCAG binder 42 | rCAG bind conf inactive | dCAG dye counter 5.0
Cc1ccc(C2NC(c3ccc(C)cc3)C(C)C(=NO)C2C)cc1 (stereo unspecified)	none
CC(=O)N1CCN(c2nc(-c3cccs3)nc3ccccc23)CC1	none
Cc1ccccc1S(=O)(=O)N1[C@@H](c2ccc(Br)cc2)C(C(=O)O)=CC[C@H]1c1ccc(Cl)cc1	rCAG binder 88 | rCAG bind conf 84 | dCAG dye counter 57
Cc1ccc([C@@H]2CC=C(C(=O)O)[C@H](c3ccc(Br)cc3)N2S(=O)(=O)c2ccccc2C)cc1	rCAG binder 86 | rCAG bind conf 81 | dCAG dye counter 48
COc1ccc([C@@H]2CC=C(C(=O)O)[C@H](c3ccc(Cl)cc3)N2S(=O)(=O)c2ccccc2C)cc1	rCAG binder 47 | rCAG bind conf 60 | dCAG dye counter 25
CN(C(=O)c1cccc(NC(=O)Cc2cccc([N+](=O)[O-])c2)c1)C1CCC1	none
Cc1cnc(=O)[nH]c1SCc1cccc(C(F)(F)F)c1	none
O=C(NC(=S)Nc1sc2c(c1C(=O)O)CCCC2)c1ccccc1	rCAG binder 72.0 | rCAG bind conf 55.7 | dCAG dye counter 20.4
CN(Cc1ccco1)S(=O)(=O)c1nnc(NC(=O)c2ccc(F)cc2)s1	rCAG binder 37 | rCAG bind conf inactive | dCAG dye counter 7.4
O=C(NNC(=S)Nc1ccc(Cl)cc1Cl)c1ccc(N2CCOCC2)c([N+](=O)[O-])c1	rCAG binder 95.1 | rCAG bind conf 87.3 | dCAG dye counter 62.9
Cc1ccc(S(=O)(=O)N2[C@@H](c3ccc(F)cc3)C(C(=O)O)=CC[C@H]2c2ccc(C(C)C)cc2)cc1	rCAG binder 82 | rCAG bind conf 80 | dCAG dye counter 44
CC[C@]12c3[nH]c4ccc(OC)cc4c3CCN1C(=O)C(CC(=O)NCCCn1ccnc1)C[C@@H]2C(=O)N1CCN(C(=O)C2CC2)CC1 (stereo partly specified)	none
CS(=O)(=O)N(CC(=O)NCC1CCCO1)c1cc(Cl)ccc1Cl (stereo unspecified)	none
Cc1cc(O)ccc1Nc1cc(-c2cccc(N(C)C)c2)ncn1	none (no result: HTRA1 inh, DAGLB inhibitor)
N#CCSc1nc2scc(-c3cccs3)c2c(=O)n1CCc1ccccc1	none
COc1cccc(NC(=O)Nc2nnc(Cc3ccccc3)s2)c1	rCAG binder 41.1 | rCAG bind conf inactive | dCAG dye counter 14.8
